Measurements from different studies.
Lines come from different studies, so protocols differ.
Target: Homeodomain-interacting protein kinase 3 (HIPK3, Homo sapiens, UniProt Q9H422)

With N#Cc1ccc(Nc2ccc3[nH]c(=O)[nH]c3c2)c(Cl)c1 the remaining binding was 94% (cell-free assay, competition with immobilised ligand; 1 µM).
Cc1ccc(Nc2nccc(N(C)c3ccc4c(C)n(C)nc4c3)n2)cc1S(N)(=O)=O gave an inhibition of 24% (enzyme activity, inhibitor; 0.3 µM).
For FC(F)(F)Oc1cccc(-c2cnc3ccc(-c4ccncc4)nn23)c1, the activity vs control was 44% (enzyme activity, inhibitor, radiometric; 1 µM).
The activity vs control of COc1cc(/C=C/C(=O)CC(=O)/C=C/c2ccc(O)c(OC)c2)ccc1O is reported as 88% (enzyme activity, inhibitor; 1 µM).
With O=C(O)c1ccc2c(c1)nc(Nc1ccc(Cl)cc1)c1ccncc12 the remaining activity was 9% (enzyme activity, inhibitor, radiometric; 1 µM).
The remaining signal of Nc1ncnc2occ(-c3ccc(NC(=O)Nc4cc(C(F)(F)F)ccc4F)cc3)c12 is reported as 0.7% (cell-free assay, inhibitor; 20 µM).
CCN(CC)CCNC(=O)c1c(C)[nH]c(/C=C2\C(=O)Nc3ccc(F)cc32)c1C gave an inhibition of 21% (enzyme activity, inhibitor; 0.3 µM).
N#Cc1cccc(Nc2nc3cc(C(=O)O)ccc3c3cncnc23)c1 gave a remaining activity of 8% (enzyme activity, inhibitor, radiometric; 1 µM).
The inhibition of COc1cc2nccc(Oc3ccc(NC(=O)c4c5n(n(-c6ccc(F)cc6)c4=O)CCCC5)cc3)c2cc1OC is reported as -8% (enzyme activity, inhibitor; 0.1 µM).
For Cn1c(=O)n(-c2ccc(C(C)(C)C#N)cc2)c2c3cc(-c4cnc5ccccc5c4)ccc3ncc21, the remaining activity was 102% (enzyme activity, inhibitor; 10 µM).
O=C(NCc1ncc(C(F)(F)F)cc1Cl)c1ccc2c(c1)C1(CCS(=O)(=O)CC1)[C@H](C1CC1)N2S(=O)(=O)c1ccc(F)cc1 gave a remaining binding of 82% (cell-free assay, competition with immobilised ligand; 1 µM).
O=C(O)c1ccc2c(c1)nc(Nc1ccc(Cl)cc1)c1ncncc12 gave a remaining activity of 7% (enzyme activity, inhibitor, radiometric; 1 µM).
NS(=O)(=O)c1cc(NC(=O)Cc2ccccc2)ccc1Oc1cccc(Cl)c1 gave a remaining binding of 84% (cell-free assay, competition with immobilised ligand; 1 µM).
COc1cc(-c2cc(-c3ccc(N4CCNCC4)cc3)cnc2C)cc(OC)c1OC has an inhibition of 1% (enzyme activity, inhibitor; 0.1 µM).
COc1cccc(CCNc2nc3cc(C(=O)O)ccc3c3cncnc23)c1 gave a remaining activity of 27% (enzyme activity, inhibitor, radiometric; 1 µM).
For Cc1ccc(NC(=O)c2ccc(C)c(C(F)(F)F)c2)cc1C#Cc1nn(C2CCC(O)CC2)c2ncnc(N)c12 (stereo not drawn), the remaining signal was 81% (cell-free assay; 10 µM).
Cc1c(C(=O)O)cc(-c2ccc(C3CCNCC3)cc2)c2ccc(-c3ccc(C(F)(F)F)cc3)cc12 gave a remaining binding of 100% (binding, competition with immobilised ligand; 1 µM).
For COc1cc2ncnc(Nc3ccc(Oc4ccccc4)cc3C)c2cc1OC, the inhibition was 3% (enzyme activity, inhibitor; 1 µM).
With O=C(O)c1ccc2c(c1)nc(NCCc1cccc(F)c1)c1ccncc12 the remaining activity was 8% (enzyme activity, inhibitor, radiometric; 1 µM).
Cc1noc([C@H]2C[C@@H](c3ccc(C(F)(F)F)cc3)CN(C(=O)N3CCS(=O)(=O)C3)C2)n1 has a remaining binding of 96% (cell-free assay, competition with immobilised ligand; 1 µM).
For O=C1Nc2ccc(Cl)cc2C1=Cc1cc(Cl)c(O)c(Cl)c1, the remaining signal was 91.5% (cell-free assay; 0.5 µM).
COc1cccc(CNC(=O)c2nc3scc(COCc4ccc(C(=O)O)cc4)c3c(=O)[nH]2)c1 has a remaining binding of 73.7% (cell-free assay, competition with immobilised ligand; 1 µM).
The remaining signal of COc1cc2ncnc(Nc3ccc(F)c(Cl)c3)c2cc1OCCCN1CCOCC1 is reported as 103% (cell-free assay; 0.5 µM).
The remaining binding of CO[C@H]1CC[C@H](CNc2ccc(S(=O)(=O)NC(=O)c3ccc(N4CCN(CC5=C(c6ccc(Cl)cc6)CC(C)(C)CC5)CC4)cc3Oc3cnc4[nH]ccc4c3)cc2[N+](=O)[O-])CC1 is reported as 100% (cell-free assay, competition with immobilised ligand; 1 µM).
The remaining activity of O=C(O)c1ccc2c(c1)nc(Nc1ccccc1)c1ncncc12 is reported as 13% (enzyme activity, inhibitor, radiometric; 1 µM).
C#Cc1cccc(Nc2ncnc3cc(OCCOC)c(OCCOC)cc23)c1 has a remaining signal of 102% (cell-free assay; 0.5 µM).
With O=C(O)c1ccc2c(c1)nc(Nc1cccc(F)c1)c1ccncc12 the remaining activity was 10% (enzyme activity, inhibitor, radiometric; 1 µM).
CC/C(=N\NC(=O)NCc1cccc(O)c1)c1ccc(O)c(C)c1O has an inhibition of 2.5% (enzyme activity, inhibitor; 0.1 µM).
O=C(O)c1ccc2c(c1)nc(Nc1ccccc1Cl)c1ncncc12 gave a remaining activity of 17% (enzyme activity, inhibitor, radiometric; 1 µM).
With O=C(NC[C@@H]1[C@H]2CN(C(=O)OCc3cc(C(F)(F)F)cc(C(F)(F)F)c3)C[C@@H]12)c1ccc2[nH]nnc2c1 the remaining binding was 89% (cell-free assay, competition with immobilised ligand; 1 µM).
